Assay outcomes (PubChem)
EBI2 antag: EBI2 receptor antagonists, beta-arrestin recruitment, primary screen, cell-based, luminescence, 7a,25-OHC stimulation, uHTS. G-protein coupled receptor 183 (Homo sapiens), P32249. 7a,25-OHC stimulated. inhibition, % at 5 µM. hit rate 0.81% among 360,000. AID 651636, 2012; in the data active means inhibition above about 38%;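 further: enzyme fragment complementation signal reports receptor beta-arrestin coupling in cells; 0% = agonist plus DMSO wells and 100% = wells without agonist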
Target sequence (P32249 whole entry, looked up, the tested form may be a part): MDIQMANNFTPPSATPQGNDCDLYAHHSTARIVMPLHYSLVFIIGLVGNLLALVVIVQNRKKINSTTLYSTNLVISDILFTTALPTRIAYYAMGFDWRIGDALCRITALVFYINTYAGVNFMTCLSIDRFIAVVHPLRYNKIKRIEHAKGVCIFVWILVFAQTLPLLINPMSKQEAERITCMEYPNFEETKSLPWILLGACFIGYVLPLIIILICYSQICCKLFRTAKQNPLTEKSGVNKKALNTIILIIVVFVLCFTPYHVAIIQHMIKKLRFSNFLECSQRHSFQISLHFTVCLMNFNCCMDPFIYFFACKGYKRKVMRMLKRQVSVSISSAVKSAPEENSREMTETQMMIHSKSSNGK
CXCR6 inh: CXCR6 receptor inhibitors, primary screen, cell-based, beta-arrestin, luminescence, CHO-K1 PathHunter, 1536-well | inhibition, % at 20 µM | hit rate 0.36% among 360,000; in the data active means inhibition above about 34%, passing the limit was not always enough;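 further: antagonist mode with CXCL16 agonist at 10 nM final; 0% = 10 nM CXCL16 with DMSO and 100% = unstimulated wells without agonist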
Target sequence (O00574 whole entry, looked up): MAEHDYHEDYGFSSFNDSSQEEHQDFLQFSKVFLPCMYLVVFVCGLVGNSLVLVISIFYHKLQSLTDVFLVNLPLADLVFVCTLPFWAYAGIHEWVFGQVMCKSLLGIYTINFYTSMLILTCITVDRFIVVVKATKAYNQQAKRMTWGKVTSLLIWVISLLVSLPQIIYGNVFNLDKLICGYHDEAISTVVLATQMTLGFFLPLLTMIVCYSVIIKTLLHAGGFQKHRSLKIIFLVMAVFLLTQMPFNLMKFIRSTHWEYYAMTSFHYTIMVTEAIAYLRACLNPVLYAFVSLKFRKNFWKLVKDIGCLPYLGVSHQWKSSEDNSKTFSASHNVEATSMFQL
CCR6 antagonist: CCR6 receptor antagonists, primary screen, cell-based, CHO-K1, luminescence, beta-arrestin, uHTS; C-C chemokine receptor type 6 (Homo sapiens), P51684; CHO-K1 CCR6 PathHunter beta-arrestin, CCL20-stimulated; inhibition, % at 20 µM; hit rate 0.49% among 340,000; AID 493098, 2011;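 active means compounds whose inhibition of the agonist-driven luminescence signal at 20 µM reaches about 50%, limit read from the data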;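 further: cells stimulated with CCL20 at 14 nM final; plate controls were DMSO with CCL20 for no effect and DMSO without agonist for full effect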
APJ antag: antagonists of human apelin receptor APJ, primary screen, CHO-K1 cells, beta-arrestin complementation, luminescence | inhibition, % at 20 µM | P35414 | hit rate 0.32% among 330,000;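 active means inhibition above about 40% at 20 µM, limit read from the data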;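 further: cells challenged with 10 nM apelin-13 agonist together with compound; plate controls were apelin-13 plus DMSO wells for no effect and DMSO wells lacking apelin-13 for full effect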
APJ ag: agonists of human apelin receptor APJ, primary screen, CHO-K1 cells, PathHunter beta-arrestin, luminescence; P35414; 0% DMSO wells, 100% apelin; hit rate 0.11% among 330,000; activation, % at 20 µM;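 active means activation more than six SD over the plate average, tested at 20 µM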;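 further: 0% = DMSO alone and 100% = apelin-13 at 10 nM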
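Assay system: CHO-K1 cells stably expressing ProLink-tagged human APJ and arrestin–beta-gal acceptor. Compound dosing: 20 µM single point, 1% DMSO. Times: 16-18 h seeding, 90 min dark compound exposure, 60 min detection. Detection: beta-gal luminescence. Evaluation: APJ–arrestin association signal. Controls: negative DMSO alone, positive Apelin-13 at 10 nM.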
APJ antag confirm: APJ antagonists blocking beta-arrestin recruitment, confirmation, cell-based, luminescence, single concentration, uHTS hits | shares compounds with APJ antag | antagonist mode | inhibition, % at 20 µM | hit rate 66% among 950; in the data active means inhibition above about 50%
CXCR6 antag conf: CXCR6 receptor antagonists, confirmation, cell-based, single concentration, beta-arrestin, luminescence | shares compounds with CXCR6 inh | hit rate 65% among 700 | CHO-K1 CXCR6 PathHunter beta-arrestin | inhibition, % at 20 µM;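 active means mean inhibition over four retests above 40%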;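 further: receptor stimulated with 10 nM CXCL16 agonist; beta-galactosidase fragment complementation upon beta-arrestin recruitment to receptor; plate controls were CXCL16 plus DMSO for no effect and DMSO without CXCL16 for full effect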
* hit, by the source's call; . = no result shown. Sampled rows, rich in hits. Any-hit rate of the full collection: about 1.5%.

SMILES	EBI2 antag	CXCR6 inh	CCR6 antagonist	APJ antag	APJ ag	APJ antag confirm	CXCR6 antag conf
CCOC(=O)C1=C(C)N=c2s/c(=C/c3cccc([N+](=O)[O-])c3O)c(=O)n2C1c1ccccc1 (stereo not given)	4.6	32.8	70.8*	49.5*	-9.4	98.7*	.
Cc1cccc(CSc2cccc3cccnc23)c1	45.0*	65.7*	72.1*	56.3*	-14.3	84.0*	74.3*
C[N+]1=C(/C=C/Nc2ccccc2Cl)C(C)(C)c2ccccc21	-1.5	-8.0	22.9	-6.7	1.0	.	.
Cc1ccccc1C(=O)NCCN1CCC(n2c(=O)[nH]c3ccccc32)CC1	1.0	7.5	.	.	.	.	.
Cc1cc(O)ccc1NC(=S)NC(=O)c1cncc(Br)c1	6.2	51.0*	70.4*	43.5*	-7.5	82.4*	48.0*
N/C(=N\OC(=O)c1cccc(Cl)c1)c1ccccn1	-17.9	-43.0	-10.2	-78.1	6.2	.	.
COc1cccc(CN2CCC(C)(Oc3cccc(Cl)c3)C2)c1OC (stereo not given)	12.5	-2.7	.	.	.	.	.
CN(CC(=O)NCC1CCCO1)S(=O)(=O)c1ccc2ccccc2c1 (stereo not given)	-11.2	-4.5	.	.	.	.	.
COc1ccc(S(=O)(=O)N2CCC(C(=O)N[C@@H](C)C(=O)NCc3ccccn3)CC2)cc1	-4.6	-3.8	.	.	.	.	.
Oc1cccc2ccc(/C=C/c3c(F)cccc3Cl)nc12	8.2	47.0*	55.6*	43.8*	-7.1	32.5	58.2*
COC(=O)CN(c1ccccc1)S(=O)(=O)c1cc(Br)ccc1OC	-1.3	92.1*	9.1	6.2	-1.4	.	22.4
CC(=O)Nc1ccc(CN(C)c2c(C)nc3ccc(C(=O)N(C)Cc4ccccc4)cn23)cc1	-6.4	-0.3	.	.	.	.	.
COc1ccccc1C(=O)NNC(=S)NC(=O)c1cccs1	3.0	53.1*	.	42.2*	-5.5	68.3*	58.3*
Cn1c(=O)[nH]c(=O)c2c1nc(Sc1nc3ccccc3s1)n2Cc1ccccc1	17.1	51.6*	68.1*	53.7*	-10.5	49.5	53.7*
CC(=O)NN1C(=O)/C(=C\c2ccc(O)cc2)SC1=S	-1.1	32.4	49.8	34.6	-7.8	.	.
FC(F)(F)c1cnc(NNC(=S)Nc2cccnc2)c(Cl)c1	20.4	70.7*	87.3*	63.0*	-7.2	65.0*	66.6*
C=CC[C@@H](CC(=O)NCCO)C(=O)NC[C@H](OC(=O)[C@@H](CC=C)Cc1ccc(F)cc1)c1ccccc1	-37.1	-5.2	-7.3	-8.5	-0.3	.	.
Nc1ccccc1CCc1ccccc1N	-6.7	1.6	.	.	.	.	.
CCOC(=O)Cc1ccc(Nc2nc(NCc3cccs3)nc3ccsc23)cc1	2.0	4.3	.	.	.	.	.
CCN1C(=O)CS/C1=N\S(=O)(=O)c1ccc(Cl)cc1	-1.0	-2.4	12.8	-8.1	-5.5	.	.
CCc1cc2c(=O)[nH]c(-c3ccccn3)nc2s1	50.0*	48.9*	86.8*	78.2*	-6.3	70.4*	69.3*
CCC1=NN(C(=O)c2ccc([N+](=O)[O-])cc2)C(O)(c2ccccc2)C1 (stereo not given)	10.2	64.3*	82.2*	45.0*	-9.8	71.2*	42.4*
Cc1c(Cl)cccc1NC(=S)NNc1ncc(C(F)(F)F)cc1Cl	29.4	52.7*	87.1*	71.7*	-14.1	117.0*	.
Cn1c(=O)n(C)c2cc([N+](=O)[O-])c(N3CCN(C(=O)c4cccc(Cl)c4)CC3)cc21	27.2	51.8*	64.6*	52.6*	-13.5	83.6*	46.1*
c1cc(-c2ccc(N3CCOCC3)cc2)n2ccnc2c1	-7.9	-10.6	.	.	.	.	.
SMILES	EBI2 antag	CXCR6 inh	CCR6 antagonist	APJ antag	APJ ag	APJ antag confirm	CXCR6 antag conf
O=C(NCc1nnnn1-c1ccc(Cl)cc1)C(=O)c1c[nH]c2ccccc12	-9.9	-9.1	.	.	.	.	.
CNC(=O)c1nnsc1S(=O)c1ccc(Cl)cc1 (stereo not given)	6.8	96.1*	99.3*	26.9	-3.7	.	97.2*
COc1ccc(-c2cn(Cc3ccc4c(c3)C(=O)c3ccccc3C4=O)nn2)cc1	-11.1	-10.0	5.8	-108.0	19.3	.	.
CC(=O)OCCCNc1cc(Sc2nc3ccccc3s2)c2nonc2c1[N+](=O)[O-]	62.7*	93.4*	103.5*	76.7*	-6.1	101.2*	103.2*
Cc1ccc(-c2cc(C(=O)N3CCCc4ccccc43)c3ccccc3n2)cc1	10.3	2.1	14.4	-4.3	-6.5	.	.
CCc1ccc2c(c1)/C(=N/N(C)C(=S)NC)C(=O)N2	0.4	0.3	8.2	16.3	-1.9	.	.
Nc1ccc(-c2c3ccc(=O)cc-3oc3cc(O)ccc23)c(C(=O)O)c1	7.4	25.5	38.9	43.1*	-8.7	66.2*	.
COc1cc(/C=C2\SC(c3ccc(C)cc3)=NC2=O)cc(OC)c1OC	30.3	0.4	-5.5	-9.5	5.1	.	.
Cc1ccc(/C=N/NC(=S)N2CCOCC2)cc1	-4.1	49.6*	76.2*	51.1*	-6.3	64.7*	73.9*
COC(=O)c1ccc2c(c1)C(C)(C)C(/C=C/c1ccc(OC)c(OC)c1OC)=[N+]2C	21.1	76.9*	55.5*	1.8	-1.5	.	101.9*
CCC1CCCCN1S(=O)(=O)c1ccc(NC(=O)c2nc(S(C)(=O)=O)ncc2Cl)cc1 (stereo not given)	11.0	88.2*	98.0*	59.6*	-7.5	91.5*	81.8*
O=C(/C=C/c1cccc(Cl)c1)OCC(=O)c1ccc[nH]1	-6.9	7.0	.	.	.	.	.
CSc1c(C#N)c(N)nc2sc(C(=O)c3ccc(Cl)c(Cl)c3)c(N)c12	.	.	3.0	-23.9	0.8	.	.
CC1OC(CCc2cccc(Cl)c2)Cc2[nH]c(=S)[nH]c(=O)c21 (stereo not given)	-5.9	-11.5	.	.	.	.	.
COc1ccc(C(C)(C)C)cc1NC(=O)COC(=O)CN1C(=O)NC2(CCCCC2C)C1=O (stereo not given)	8.5	4.7	14.9	-2.3	-5.1	.	.
